Laboratory results as given in ChEMBL document CHEMBL1124502, “Novel indolecarboxamidotetrazoles as potential antiallergy agents” (J Med Chem, 1989).

What was measured:
[1] = molecular target: T1, High affinity immunoglobulin epsilon receptor subunit alpha (Homo sapiens) (UniProt P12319); assay: (§1) Inhibition of anti-IgE antibody-stimulated histamine release in human basophills at 10 uM; type: functional
T1 sequence (whole entry): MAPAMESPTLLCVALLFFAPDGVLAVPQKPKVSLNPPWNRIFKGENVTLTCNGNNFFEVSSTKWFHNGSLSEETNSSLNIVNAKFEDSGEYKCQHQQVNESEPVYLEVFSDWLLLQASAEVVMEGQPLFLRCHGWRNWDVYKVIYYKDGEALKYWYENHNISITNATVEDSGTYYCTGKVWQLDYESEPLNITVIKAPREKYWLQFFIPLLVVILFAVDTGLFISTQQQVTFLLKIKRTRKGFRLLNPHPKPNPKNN
Method in brief: (§2)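 Human leukocytes isolated after red-cell sedimentation, washed, suspended in buffer; preincubated with compound then challenged with anti-IgE. Released histamine measured by automated fluorometric assay; percent inhibition versus undrugged anti-IgE-challenged controls.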

[2] = molecular target: T1, High affinity immunoglobulin epsilon receptor subunit alpha (Homo sapiens); assay: (§3) Inhibition of anti-IgE antibody-stimulated histamine release in human basophills at 33 uM; type: functional; method in brief: as §2
Homo sapiens [3] = species on record: Homo sapiens; assay: Inhibition of anti-IgE antibody-stimulated histamine release in human basophills at 33 uM; c = sample fluorescence interferes with the histamine assay; type: functional; method in brief: as §2
Cavia porcellus [4] = species on record: Cavia porcellus; assay: Inhibition of ovalbumin-stimulated histamine release in guinea pig lung, at 75 uM compound concentration; […]; type: functional
Homo sapiens [5] = species on record: Homo sapiens; assay: Inhibition of anti-IgE antibody stimulated histamine release in human lung, at 75 uM compound concentration; […]; type: functional
Homo sapiens [6] = species on record: Homo sapiens; assay: Inhibition of anti-IgE antibody stimulated histamine release in human basophils; type: functional
Method in brief: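 Human leukocytes obtained after red-cell sedimentation, washed and suspended in buffer, preincubated with drug, then challenged with anti-IgE. Histamine quantified by automated fluorometric assay; percent inhibition vs nondrug anti-IgE-challenged controls. IC50 from threefold concentrations 1–100 μM.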

Homo sapiens [7] = species on record: Homo sapiens; assay: Inhibition of anti-IgE antibody stimulated histamine release in human lung; type: functional, organism-based
Method in brief: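 Grossly normal human lung from lobectomy, dissected, chopped into 25–75-mg fragments, washed, held overnight in Tyrode's buffer at room temperature, rewashed. About 400 mg tissue at 37 °C in Tyrode's for 10 min, drug or vehicle added, 10 min later anti-IgE (final 3:1000), 30 min further incubation, supernatant sampled for histamine.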

Cavia porcellus [8] = species on record: Cavia porcellus; assay: Inhibition of ovalbumin stimulated histamine release in guinea pig lung
Homo sapiens [9] = species on record: Homo sapiens; assay: as §1; type: functional; method in brief: as §2
Cavia porcellus [10] = species on record: Cavia porcellus; assay: Inhibition of ovalbumin-stimulated histamine release in guinea pig lung; type: functional, organism-based
Homo sapiens [11] = species on record: Homo sapiens; assay: as §3; type: functional, organism-based; method in brief: as §2

inhibition [1] [%]	inhibition [2] [%]	Compound	other results
7	33	CC(C)Oc1c(C(=O)Nc2nn[nH]n2)n(-c2ccccc2)c2ccc(Br)cc12	
	< 25	Cc1ccc2c(c1)c(OC(C)C)c(C(=O)Nc1nn[nH]n1)n2-c1ccccc1	
61	69	COc1ccc2c(c1)c(OC(C)C)c(C(=O)Nc1nn[nH]n1)n2Cc1ccccc1	
26	55	CCOc1c(C(=O)Nc2nn[nH]n2)n(Cc2ccccc2)c2ccc(OC)cc12	
24	50	COc1ccc2c(OC(C)C)c(C(=O)Nc3nn[nH]n3)n(-c3ccccc3)c2c1	
		CCCCCCCCCOc1c(C(=O)Nc2nn[nH]n2)n(-c2ccccc2)c2ccc(OC)cc12	inhibition (Homo sapiens [3]): Sample fluorescence interferes with histamine assay
18	45	COc1ccc2c(c1)c(OC(C)C)c(C(=O)Nc1nn[nH]n1)n2C	
	< 25	COc1ccc2c(c1)c(O)c(C(=O)Nc1nn[nH]n1)n2-c1ccccc1	
46	74	COc1ccc2c(c1)c(OC)c(C(=O)Nc1nn[nH]n1)n2-c1ccccc1	
	< 25	CC(C)Oc1c(C(=O)Nc2nn[nH]n2)n(-c2ccccc2)c2ccc(O)cc12	
	< 25	COc1ccc2c(c1)c(Oc1ccc([N+](=O)[O-])cc1)c(C(=O)Nc1nn[nH]n1)n2-c1ccccc1	
43	84	COc1ccc2c(c1)c(OCc1ccccc1)c(C(=O)Nc1nn[nH]n1)n2-c1ccccc1	
	< 25	O=C([O-])c1cc(=O)c2c(OCC(O)COc3cccc4oc(C(=O)[O-])cc(=O)c34)cccc2o1.[Na+].[Na+] [CROMOLYN SODIUM]	Inhibition (Cavia porcellus [4]): <=25%; Inhibition (Homo sapiens [5]): <=25%
18	72	CC(C)Oc1c(C(=O)Nc2nn[nH]n2)n(-c2ccccc2)c2ccc(Cl)cc12	
25	37	COc1ccc2c(c1)c(OC(C)C)c(-c1nn[nH]n1)n2-c1ccccc1	
	< 25	COc1ccc(-n2c(C(=O)Nc3nn[nH]n3)c(OC(C)C)c3ccccc32)cc1	
13	50	COc1ccc2c(c1)c(SC(C)C)c(C(=O)Nc1nn[nH]n1)n2-c1ccccc1	

inhibition [1] [%]	inhibition [2] [%]	Compound	other results
46	82	COc1ccc2c(c1)c(OC(C)C)c(C(=O)Nc1nn[nH]n1)n2-c1ccccc1	IC50 (Homo sapiens [6]): 15 µM; IC50 (Homo sapiens [7]): 16.6 µM; IC50 (Cavia porcellus [8]): 26.7 µM
40	84	CC(C)Oc1c(C(=O)Nc2nn[nH]n2)n(-c2ccccc2)c2cc(Cl)c(Cl)cc12	
	73	CCOc1c(C(=O)Nc2nn[nH]n2)n(-c2ccccc2)c2ccc(OC)cc12	Inhibition (Homo sapiens [9]): 55%
65	66	CC(C)Oc1c(C(=O)Nc2nn[nH]n2)n(-c2ccccc2)c2ccc(OCc3ccccc3)cc12	
20	66	COc1ccc2c(c1)c(SC)c(C(=O)Nc1nn[nH]n1)n2-c1ccccc1	
16	49	COc1ccc(-n2c(C(=O)Nc3nn[nH]n3)c(OC(C)C)c3cc(OC)ccc32)cc1	
30	82	COc1ccc2c(c1)c(Sc1ccccc1)c(C(=O)Nc1nn[nH]n1)n2-c1ccccc1	
	< 25	CCCc1c2oc(C(=O)O)cc(=O)c2cc2c(=O)cc(C(=O)O)n(CC)c12 [NEDOCROMIL]	Inhibition (Cavia porcellus [4]): <=25%; Inhibition (Homo sapiens [5]): <=25%
	< 25	O=C(Nc1nn[nH]n1)c1c(OCc2ccccc2)c2ccccc2n1-c1ccccc1	
7	46	CCOc1c(C(=O)Nc2nn[nH]n2)[nH]c2ccc(OC)cc12	
	< 25	COc1ccc2c(c1)c(S(C)(=O)=O)c(C(=O)Nc1nn[nH]n1)n2-c1ccccc1	
		COc1ccc2c(c1)c1oc(C(=O)Nc3nnn[nH]3)c(OC)c1n2-c1ccccc1.NC(N)=NCCC[C@H](N)C(=O)O	IC50 (Cavia porcellus [10]): 13.4 µM; IC50 (Homo sapiens [11]): 8.5 µM
	< 25	CC(C)Oc1c(C(=O)Nc2nn[nH]n2)n(-c2ccccc2)c2ccccc12	
	< 25	COc1ccc2c(c1)cc(C(=O)Nc1nn[nH]n1)n2-c1ccccc1	
	< 25	COc1ccc2c(c1)c(C(C)C)c(C(=O)Nc1nn[nH]n1)n2-c1ccccc1	
	< 25	COc1cccc2c1c(OC(C)C)c(C(=O)Nc1nn[nH]n1)n2-c1ccccc1	
17	62	COc1ccc2[nH]c(C(=O)Nc3nn[nH]n3)c(OC(C)C)c2c1	
